Bioassay records: PubChem BioAssay, several laboratories
Wee1 stabilizer: human Wee1 degradation inhibition, primary screen; P30291; HeLa Luc-Wee1K328M stability, luciferase luminescence; 100% = proteasome inhibitor MG132 effect; reporter increase, % at 5 µM; actives 1.2% (n = 220,000);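 active = activation above the mean of all tested compounds plus 3 SD, set per screening run, cut at about 8.8% in these data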;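 note: cells exposed to compound for 20 h before luminescence read; 0% = DMSO alone and 100% = MG132 at 30 µM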
Target sequence (P30291 whole entry K328M): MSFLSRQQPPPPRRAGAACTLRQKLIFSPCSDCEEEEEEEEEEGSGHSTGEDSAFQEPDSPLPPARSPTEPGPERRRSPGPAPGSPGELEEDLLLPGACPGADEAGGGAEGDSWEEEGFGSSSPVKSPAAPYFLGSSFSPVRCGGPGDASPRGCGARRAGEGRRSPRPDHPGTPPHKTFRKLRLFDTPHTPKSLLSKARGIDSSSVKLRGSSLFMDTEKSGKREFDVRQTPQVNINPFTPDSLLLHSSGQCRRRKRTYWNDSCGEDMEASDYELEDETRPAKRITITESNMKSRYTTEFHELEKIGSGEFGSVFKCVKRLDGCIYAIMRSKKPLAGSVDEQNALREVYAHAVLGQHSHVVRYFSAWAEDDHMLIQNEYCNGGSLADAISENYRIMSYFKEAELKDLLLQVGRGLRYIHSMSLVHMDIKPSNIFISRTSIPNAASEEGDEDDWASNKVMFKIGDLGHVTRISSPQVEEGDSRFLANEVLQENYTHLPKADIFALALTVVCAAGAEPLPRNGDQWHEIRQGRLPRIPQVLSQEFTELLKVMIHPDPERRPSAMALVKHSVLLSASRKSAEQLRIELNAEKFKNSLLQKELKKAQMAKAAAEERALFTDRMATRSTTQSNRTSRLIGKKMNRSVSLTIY
Ins promoter up: MIN6 insulin promoter up-regulation. actives 0.3% (n = 190,000). MIN6 insulin promoter-GFP reporter, high-content imaging; hits give high values. AID 1625. z-score at 5 µM;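 active = z-score above 3 at 5 µM with at least 500 cells counted in the well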
RBBP9 inhibitor: blocks human serine hydrolase RBBP9; inhibition, % at 7.94 µM; O75884; actives 0.2% (n = 220,000); recombinant RBBP9, FP-Rh probe fluorescence polarization; AID 1515;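 active = inhibition above the campaign mean of all tested compounds plus 3 SD, cut at about 14% in these data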;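 note: plate controls were DMSO wells with RBBP9 for no effect and wells lacking RBBP9 protein for full effect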
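Test system – recombinant human RBBP9 · Input – RBBP9 2.5 µM in dispensing solution, pre-mixing · Medium – Tris buffer pH 8.0, NaCl, Pluronic · Schedule – preincubation 30 min plus labeling 45 min at 25 °C · Measured by – fluorescence polarization · Measure – % inhibition · Controls – DMSO and no-protein wells · Replicates – one well per compound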
Hsp70 activator: switches on Hsp70 transcription. actives 0.04% (n = 200,000). activation, % at 10 µM. HeLa Hsp70 promoter luciferase reporter, luminescence; scaled: vehicle 0, proteasome-inhibitor control 100%;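 active = activation above the mean across all tested compounds plus 3 SD, cutoff set per campaign, cut at about 5.5% in these data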;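 note: 100% = MG132 at 30 µM as the positive control and 0% = DMSO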
Mdm2 ligase inh: inhibitors of human Mdm2 E3 ubiquitin ligase; Q00987; signal enhancement, % at 5 µM; cell-based MDM2 ubiquitination luciferase reporter, 2 h; 0 = plate control, 100 = twice control, blank-subtracted; actives 0.11% (n = 210,000);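 active = signal enhancement of 30% or more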;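 note: luminescence tracks abundance of the self-degrading MDM2-luciferase fusion protein; higher signal means inhibition of MDM2 E3 ligase activity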
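Assay system: stable mammalian line carrying autodegrading MDM2–luciferase fusion reporter; amount: 2000 cells seeded into each well; buffer or medium: DMEM; benchmarks: plate control and blank wells; signal: luciferase luminescence; timing: 2 h compound exposure at 37 °C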
INS promoter inh: TRM-6 insulin promoter activity inhibition; actives 0.9% (n = 130,000); inhibition, % at 2 µM; TRM-6 cells, insulin promoter-eGFP reporter, imaging; reporter expression induced with tamoxifen;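 active = inhibition above the mean plus 3 SD, with well images judged a real hit on visual review, cut at about 60% in these data, passing the limit was not always enough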
Starred values were filed as active, the others as inactive; ? = inconclusive; . = no result shown. Shown are actives, neighbours in structure and some others; about 2.2% of the full set was active somewhere.

SMILES | Wee1 stabilizer | Ins promoter up | RBBP9 inhibitor | Hsp70 activator | Mdm2 ligase inh | INS promoter inh
Cc1c(/C=C/C(=O)c2ccc(Cl)s2)cnn1C | 8 | . | 0 | 0 | 0 | 75*
CCCN(CCC)CC(C)(C)NS(=O)(=O)c1ccc(Cl)cc1 | -1 | 0.01 | -5 | . | -18 | .
Cc1cc(C(=O)NP(=O)(N2CC(C)OC(C)C2)N2CC(C)OC(C)C2)c(C)n1C1CC1 (stereo not given) | -3 | 0.69 | 2 | 0 | -2 | -11
COCCN=c1scc(-c2ccco2)n1/N=C/c1ccc(O)c(O)c1O | 1 | 0.85 | 24* | 0 | -17 | .
CN(C)c1ccc(NS(=O)(=O)c2ccc(Cl)cc2)cc1 | 0 | 0.72 | -9 | -1 | -26 | 20
O=C(COc1ccc(Br)cc1Br)NC(=O)NC1CCCC1 | 2 | . | 2 | 0 | 5 | .
O=[N+]([O-])c1ccc(-n2cccc2/C=N/Nc2nc(N3CCCCC3)nc(N3CCCCC3)n2)cc1 | 11* | . | -6 | 0 | -8 | 0
O=S(=O)(Cc1ccccc1Cl)NCCOc1ccccc1 | 9.0* | 1.6 | 4 | 0 | 0 | 0
CCOC(=O)c1ccc(CC(=O)c2oc3cc(O)ccc3c2C)o1 | 10* | 0.19 | -3 | 0 | -13 | 33
COC(=O)/C(=C\Nc1ccccc1N)c1ncc(C(F)(F)F)cc1Cl | -2 | . | -1 | 0 | -3 | -21
CCN1CCc2nc(NC(=O)CC(c3ccccc3)c3ccccc3)sc2C1 | -1 | 0.42 | -10 | 0 | -27 | 0
CC1CC(C)(C)NC(=S)N1CCC(=O)N1CCN(c2ccccc2)CC1 (stereo not given) | -3 | 0.05 | -3 | 0 | 7 | 33
CC(C)N1C(=O)c2ccccc2N(Cc2ccccc2)S1(=O)=O | 10* | -0.51 | 10 | . | -7 | .
CC(C)(C)OC(=O)C(Cc1ccc(OC(C)(C)C)cc1)NC(=O)CNC(=O)OCc1ccccc1 (stereo not given) | 1 | -0.47 | -9 | 0 | 11 | .
CCn1c(COc2ccc(OC)cc2)nc2ccccc21 | 8.8* | -0.21 | -3 | 0 | -8 | -6
CC(=O)Nc1nc(CCN2C(=O)c3ccccc3C2=O)cs1 | -3 | -0.31 | -13 | 0 | 5 | -8
Cc1ccc(CSc2nc3ccccc3cc2C=O)cc1 | 10* | 1.6 | -8 | 0 | -15 | -45
Clc1ccc(Nc2ncn[nH]2)c(Cl)c1 | 1 | -0.02 | 4 | 0 | -5 | 66*
Cc1cc(NCCCN2CCOCC2)n2nc(C)c(-c3ccccc3)c2n1 | -1 | -2 | -5 | 0 | -9 | 27
CC1=NN(C(=O)COc2cc(C)ccc2C(C)C)C(O)(c2ccccc2)C1 (stereo not given) | 11* | -0.44 | -3 | . | 5 | .
S=C1NC[C@H](Cc2ccccc2)N1CCc1cccc2ccccc12 | . | -0.86 | . | . | 16 | .
O=C(COC(=O)COc1ccccc1[N+](=O)[O-])NC1CCCC1 | 10* | 0.71 | -10 | 0 | -9 | .
O=C(Cn1cnc2ccccc2c1=O)NCCC(=O)N1CCN(Cc2ccccc2)CC1 | 1 | -0.03 | 4 | 0 | 34* | -24
COc1ccc(N(CC2CO2)S(=O)(=O)c2ccccc2)cc1 (stereo not given) | -2 | . | -2 | 0 | 6 | .
Cc1cccc(C(=O)N2CCN(Cc3ccc4c(c3)OCO4)CC2)c1 | 9.3* | -0.91 | -8 | 0 | -13 | .
SMILES | Wee1 stabilizer | Ins promoter up | RBBP9 inhibitor | Hsp70 activator | Mdm2 ligase inh | INS promoter inh
O=c1cc(C(F)(F)F)oc2c1ccc1ccccc12 | 2 | . | -4 | 0 | 0 | 62
O=C(Cn1cnc2ccccc2c1=O)N1CCOCC1 | 5 | 0.76 | 0 | 0 | . | 30
COc1ccc(-n2c(=O)c3c(C)c(C)sc3n(Cc3cccc(F)c3)c2=O)c(OC)c1 | 4 | -0.13 | -4 | 0 | -5 | .
O=C(Nc1ccc(N2CCOCC2)c(Cl)c1)c1ccc([N+](=O)[O-])o1 | 3 | 1.6 | 3 | 0 | 5 | .
Cn1nc(-c2ccc(OCC(=O)NCC3CCCO3)cc2)c2ccccc2c1=O (stereo not given) | 9.6* | ? | -6 | 0 | -18 | -18
CCOc1ccccc1CN1CCN(C2CCSCC2)CC1CCO (stereo not given) | -2 | -0.27 | -4 | 0 | -3 | -28
CCOc1cc(C)c(Cl)cc1S(=O)(=O)NCCOC | 9.5* | -0.07 | -6 | 0 | 0 | 14
COc1ccc(S(=O)(=O)N2CCCN(CC(=O)Nc3ccc4c(c3)OCO4)CC2)cc1 | 1 | . | -2 | 0 | -4 | 12
O=C(N/N=C/c1ccc(Br)s1)c1ccc([N+](=O)[O-])cc1 | 9.0* | 0.4 | 1 | 0 | -5 | -125
Cn1nc(-c2ccc(C(=O)NCC3CCCO3)cc2)c2ccccc2c1=O (stereo not given) | 5 | -0.1 | 4 | -1 | . | 40
CCCn1c(CCc2ccccc2)nnc1SCC(=O)N1CCOCC1 | -1 | 0.23 | -2 | 0 | -8 | 78*
Cc1cccc2nc(CSc3ccccc3N)cn12 | 3 | . | -2 | 1 | . | -119
CN(Cc1cnn(C)c1)C(=O)c1cc(COc2c(F)cccc2F)on1 | -3 | -0.39 | -12 | 0 | 0 | 8
CC(C)c1cc(C(=O)Nc2ccc3c(c2)OCO3)no1 | -1 | 0.31 | -2 | 0 | -23 | 80*
COc1ccc(C(=O)C[n+]2cccc(C)c2C)cc1[N+](=O)[O-] | 11* | -0.4 | -4 | 0 | -13 | -107
CCOC(=O)c1sc2nc(-c3ccccc3)ccc2c1N | 11* | . | -7 | 0 | -26 | 27
CCOC(=O)C/C(N)=N/NC(=O)c1ccc(Cl)cc1Cl | 11* | -0.3 | 2 | 0 | -8 | -47
COc1ccc(-c2cn3ccc4ccccc4c3n2)cc1 | 2 | 0.68 | -8 | 0 | . | 77*
O=C1OCc2cc(NC(=O)C3CCCO3)ccc21 (stereo not given) | 0 | -0.63 | 9 | 0 | 0 | 27
FC(F)(F)Oc1ccc(Nc2nc3ccccc3o2)cc1 | -2 | 0.33 | -4 | 0 | -16 | 31
CCCn1c(SCC(=O)N2CCCc3ccccc32)nnc1-c1ccccn1 | -1 | 0.21 | -5 | 0 | -10 | .
O=C(Nc1ccc2c(c1)OCO2)c1noc2c1CCCCC2 | 10* | -0.09 | -3 | 0 | -8 | 7
O=C(Nc1ccccc1Oc1ccccc1)C1CC1 | 10* | 0.6 | 12 | 0 | -43 | 8
